High-throughput results as filed in PubChem BioAssay.
TRPC4 PAM: allosteric potentiators of mouse TRPC4 channel | HEK293 TRPC4beta/mu-opioid, DAMGO EC20, Fluo-4 Ca2+ flux; active compounds read high | actives 0.42% (n = 310,000) | B-score at 10 µM | Q9QUQ5;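 active = B-score of calcium response area above 5 SD of library B-scores, with initial fluorescence ratio within 5 SD of library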;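 also: B-score of integrated fluorescence ratio over time as area under calcium response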
TRPC6 inh: blocks the mouse TRPC6 cation channel. Q61143. HEK293-TRPC6, membrane potential dye, ACh-evoked depolarization; active compounds read low. B-score at 10 µM. actives 1.1% (n = 310,000). AID 2553;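 active = B-score under library mean minus 3 SD, initial fluorescence not abnormally high, positive integrated signal ratio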;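 also: B-score derived from integrated fluorescence ratio over the kinetic read; more negative B-score means stronger inhibition of depolarization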
Target sequence (Q61143 whole entry, looked up): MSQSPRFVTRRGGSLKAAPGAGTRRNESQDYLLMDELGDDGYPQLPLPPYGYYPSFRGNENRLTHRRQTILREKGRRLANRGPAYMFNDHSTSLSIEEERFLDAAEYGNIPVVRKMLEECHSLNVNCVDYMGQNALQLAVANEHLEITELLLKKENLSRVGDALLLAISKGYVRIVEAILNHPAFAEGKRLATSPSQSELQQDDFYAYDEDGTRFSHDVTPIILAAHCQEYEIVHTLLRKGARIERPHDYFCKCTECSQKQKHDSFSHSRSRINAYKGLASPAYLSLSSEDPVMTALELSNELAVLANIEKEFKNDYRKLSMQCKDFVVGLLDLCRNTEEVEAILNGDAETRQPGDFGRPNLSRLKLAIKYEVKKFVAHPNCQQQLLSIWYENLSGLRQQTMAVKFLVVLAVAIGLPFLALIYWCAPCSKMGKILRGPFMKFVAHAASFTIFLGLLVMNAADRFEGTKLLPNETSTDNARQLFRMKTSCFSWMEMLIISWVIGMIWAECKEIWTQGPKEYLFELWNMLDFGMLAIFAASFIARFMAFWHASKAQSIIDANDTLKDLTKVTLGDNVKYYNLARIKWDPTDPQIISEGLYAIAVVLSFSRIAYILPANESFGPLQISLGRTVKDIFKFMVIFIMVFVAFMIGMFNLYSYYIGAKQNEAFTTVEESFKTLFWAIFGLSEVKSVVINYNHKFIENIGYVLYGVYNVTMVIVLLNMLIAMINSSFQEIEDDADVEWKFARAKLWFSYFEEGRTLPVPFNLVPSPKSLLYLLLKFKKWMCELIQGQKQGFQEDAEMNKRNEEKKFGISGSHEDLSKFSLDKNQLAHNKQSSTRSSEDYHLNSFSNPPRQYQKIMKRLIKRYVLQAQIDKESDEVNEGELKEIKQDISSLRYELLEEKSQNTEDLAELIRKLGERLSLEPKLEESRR
TRPC4 inh: TRPC4 (mouse) channel inhibition | B-score at 10 µM | actives 0.39% (n = 300,000) | Q9QUQ5 | HEK293 TRPC4beta/mu-opioid, DAMGO-evoked Fluo4 calcium flux; active compounds read low;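 active = B-score over 3 SD under the library average, no early fluorescence shift, positive overall ratio signal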
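Material: HEK293 cells with stable TRPC4beta plus mu-opioid receptor expression; probe or stimulus: DAMGO in two steps, submaximal then maximal; technique: Fluo4 calcium fluorescence by kinetic imaging, 5 s 1 Hz baseline; measure: integrated fluorescence ratio relative to baseline, converted to per-well B score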
DNA FID counter: displaces DNA intercalator in HCV helicase counter-screen. DNA fluorescent intercalator displacement, fluorescence. inhibition, % at 7.9 µM. AID 1845. actives 0.17% (n = 290,000); in the data active = inhibition above about 37%;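 also: 0% = vehicle and 100% = reference compound; higher means more ethidium bromide displaced from hairpin DNA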
TRPC6 act: activates the mouse TRPC6 cation channel. Q61143. HEK293-TRPC6 membrane potential dye fluorescence; active compounds read high. B-score at 10 µM. actives 0.13% (n = 310,000). AID 2550;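 active = B-score of the integrated fluorescence ratio above library mean plus 3 SD, and starting fluorescence ratio within library mean plus 5 SD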;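 also: higher score means more depolarization so channel activation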
TRPC4 agonist: opens the mouse TRPC4 cation channel; HEK293 TRPC4beta/mu-opioid, Fluo4 calcium fluorescence; active compounds read high; AID 2237; actives 0.49% (n = 310,000); B-score at 10 µM; Q9QUQ5;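 active = B-score above 5 SD of library B-scores, and initial fluorescence ratio not above library mean plus 5 SD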;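 also: positive B-score marks a calcium rise read as TRPC4 activation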
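Material: TRPC4beta and mu-opioid receptor HEK293 stable cells | Incubation: 45 min room-temperature Fluo4 loading, 110 s read | Detection: Kinetic Fluo4 calcium fluorescence | Measure: Integrated baseline-normalised fluorescence ratio, converted to per-well B score | Benchmarks: Low control buffer alone, high control maximal DAMGO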
TRPC4 sel inh 2: second check of whether TRPC6 inhibitors also affect mouse TRPC4. shares compounds with TRPC6 inh. HEK293 TRPC4/MOR, membrane potential dye fluorescence; channel activated by saturating DAMGO dose. inhibition, % at 10 µM. actives 42% (n = 920). AID 2776;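 active = compounds whose fluorescence signal differed from control wells by over 3 SD, either direction, in both duplicate plates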
TRPC4 spec: tests whether TRPC6 inhibitors also affect mouse TRPC4; shares compounds with TRPC6 inh; HEK293 TRPC4/mu-opioid, membrane potential fluorescence; activity change, negative = inhibition, % at 10 µM; actives 61% (n = 920);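 active = rise or fall in signal beyond 3 SD of buffer-only wells in both replicate plates, either sign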;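 also: integrated kinetic ratio of fluorescence range over baseline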
HEK293 MPD ctr 2-1: second counter-screen for TRPC6 inhibitors: parental HEK293 cells | shares compounds with TRPC6 inh | parental HEK293 membrane potential dye fluorescence; maximal acetylcholine challenge after compound addition | signal change vs control, % at 10 µM | actives 31% (n = 920) | AID 2779;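 active = membrane potential signal moving either way by over 3 SD of the maximum-effect control, in both duplicate plates, meaning non-specific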
HEK293 MPD ctr-1: checks TRPC6 inhibitor effects in parental HEK293 cells. shares compounds with TRPC6 inh. parental HEK293 membrane potential dye fluorescence. membrane potential signal change, % at 10 µM. actives 60% (n = 920);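 active = membrane potential signal shifting up or down by more than 3 SD of buffer-only wells, on both duplicate plates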
HEK293 MPD ctr-2: checks TRPC6 modulator effects in parental HEK293 cells; shares compounds with TRPC6 inh; membrane potential dye fluorescence; membrane potential signal change, % at 10 µM; actives 51% (n = 2,400); AID 488924;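 active = membrane potential signal moves up or down beyond 5 SD from buffer-only wells, on both duplicate plates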
HEK293 MPD ctr 2-2: second check of TRPC6 modulator effects in parental HEK293 cells; shares compounds with TRPC6 inh; membrane potential dye fluorescence; after compound, maximal acetylcholine stimulation; inhibition, % at 10 µM; actives 14% (n = 2,400); AID 488926;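 active = membrane potential signal drops by more than 5 SD from the mean control signal, in both duplicate plates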;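 also: plate controls were acetylcholine ECmax control wells for no effect and buffer only wells for full effect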
TRPC4 ctr mod: mouse TRPC4 off-target activity of TRPC6 modulators; shares compounds with TRPC6 inh; percent change from control (negative = decrease, positive = increase), % at 10 µM; actives 69% (n = 2,400); HEK293 TRPC4/mu-opioid, membrane potential fluorescence;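 active = membrane potential signal moved up or down beyond 5 SD of buffer control wells, in both duplicate plates, actives on both sides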;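 also: plate controls were assay buffer wells for no effect and DAMGO maximal-effect wells for full effect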
TRPC4/MOR inh 2: second selectivity test of TRPC6 modulators against mouse TRPC4; actives 55% (n = 2,400); HEK293 TRPC4/mu-opioid, membrane potential dye fluorescence; stimulated with maximal-effect DAMGO; shares compounds with TRPC6 inh; inhibition, % at 10 µM;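 active = drop in membrane potential signal beyond 5 SD of the control wells in both duplicate plates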;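 also: TRPC4 counter screen for TRPC6 hits run under conditions tuned for TRPC6 not TRPC4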
TRPC6 block conf: mouse TRPC6 inhibitor confirmation; shares compounds with TRPC6 inh; HEK293-TRPC6, membrane potential dye, ACh-evoked depolarization; inhibition, % at 10 µM; actives 43% (n = 3,300); AID 488960;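 active = fluorescence ratio falls more than 5 SD below the full-stimulation control mean, in both duplicate runs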;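 also: integrated fluorescence ratio of peak minus minimum over baseline after agonist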
TRPC6 act conf: confirmation of mouse TRPC6 activators | activation, % at 10 µM | actives 11% (n = 2,800) | shares compounds with TRPC6 inh | HEK293-TRPC6 membrane potential dye fluorescence, FDSS;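 active = ratio signal rise beyond 5 SD above unstimulated control wells' mean, seen in both duplicate runs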;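 also: plate controls were buffer EC0 wells for no effect and acetylcholine ECmax response for full effect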
* = called active by the depositor; i = inactive; . = not tested or not shown. A selection: hits, their analogues and other compounds. The true share with any hit is near 2.3%.

SMILES	TRPC4 PAM	TRPC6 inh	TRPC4 inh	DNA FID counter	TRPC6 act	TRPC4 agonist	HEK293 MPD ctr-2	HEK293 MPD ctr 2-2	TRPC4 ctr mod	TRPC4/MOR inh 2	TRPC6 block conf	TRPC6 act conf	others
CCNC(=O)CON=C1c2ccccc2-c2ccccc21	i	i	i	-13.6	i	i	.	.	.	.	.	.
COC(=O)CN1C(=O)S/C(=C/c2ccc(N3CCCCC3)o2)C1=O	i	i	i	-29.3	12.7*	i	162.0%*	i	90.5%*	i	i	35.0%*
COc1cc(-c2nc3ccc4ccccc4c3c3c2CCC3)cc(OC)c1OC	i	i	i	-3.4	i	i	.	.	.	.	.	.
COc1ccc(-c2cn3cc([N+](=O)[O-])ccc3n2)cc1OC	i	-5.05*	i	-17.2	i	i	-111.0%*	i	-22.0%*	30.0%*	i	i
CC(C)(C)c1cc[n+](-c2[nH]c(=O)sc2/C=N/N=C(\[O-])c2cccnc2)cc1	i	i	i	-15.6	i	i	.	.	.	.	.	.
C[C@@H](N)C(=O)NC[C@H]1CC[C@H](C(=O)N[C@@H](Cc2ccccc2)C(=O)O)CC1	i	i	i	-3.5	i	i	.	.	.	.	.	.
CN(C)CCCNc1nc(-c2ccccc2)nc2ccccc12	i	-7.68*	i	57.9*	i	i	.	.	.	.	65.4%*	i	TRPC4 sel inh 2=40.5%*;TRPC4 spec=-27.0%*;HEK293 MPD ctr 2-1=i;HEK293 MPD ctr-1=-347.0%*
COCCNC(=O)CCSc1nc(-c2ccc(OC)cc2)cc(C(F)(F)F)n1	i	-5.62*	i	-23.2	i	i	i	i	i	i	i	i
Cc1ccccc1NC(=O)Cn1cnc2c(oc3nc4c(cc32)COC(C)(C)C4)c1=O	i	i	i	-6.5	i	i	.	.	.	.	.	.
COc1cccc(NC(=O)N2CCCC2C(=O)NCc2ccco2)c1 (configuration not stated)	i	i	i	-2.3	i	i	.	.	.	.	.	.
Cc1onc(-c2c(F)cccc2Cl)c1C(=O)NC(=S)Nc1c(C)n(C)n(-c2ccccc2)c1=O	i	-9.22*	i	-29.9	i	i	.	.	.	.	i	i	TRPC4 sel inh 2=i;TRPC4 spec=i;HEK293 MPD ctr 2-1=38.5%*;HEK293 MPD ctr-1=i
COc1ccc(CNC(C)C23CC4CC(CC(C4)C2)C3)c(OC)c1OC (configuration not stated)	i	-8.05*	i	15.1	i	i	.	.	.	.	95.8%*	.	TRPC4 sel inh 2=i;TRPC4 spec=35.4%*;HEK293 MPD ctr 2-1=i;HEK293 MPD ctr-1=18.6%*
